Test results as given in ChEMBL document CHEMBL1125745, “Unsaturated and carbocyclic nucleoside analogues: synthesis, antitumor, and antiviral activity” (J Med Chem, 1991).

Columns and labels:
[1] = test system: L1210; assay: Inhibitory activity against murine leukemia L1210 cells; assay type: functional, cell-based; conditions: Mus musculus
[2] = organism: Mus musculus; assay: Concentration that reduces Rauscher murine leukemia virus titer by 50%; assay type: functional, organism-based
Method in brief: (§1)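 SC-1 cells (1 × 10^4/well) were pretreated with polybrene, infected 2 h at 37 °C with F-MuLV or R-MuLV in EMEM-5 with 8 µg/mL polybrene, washed, and refed with analogue for 72 h. They were then UV-irradiated and overlaid with XC cells (2 × 10^5) for 48 h, fixed and stained with crystal violet. Multinucleated cells were counted and EC50 was taken by linear regression versus untreated cultures.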

[3] = Selectivity index is the ratio of IC50 to EC50 of F-MuLV.; assay type: functional
[4] = Selectivity index which is the ratio of IC50 to EC50 of R-MuLV.; assay type: functional
[5] = organism: Mus musculus; assay: Concentration that reduces Friend murine leukemia virus titer by 50%; assay type: functional, organism-based; method in brief: as §1
[6] = organism: Mus musculus; assay: Cytotoxicity was evaluated; assay type: functional
Method in brief: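 SC-1 cells (1 × 10^4 cells/mL) were seeded, incubated overnight at 37 °C, refed with EMEM-10 and given diluted analogue in triplicate for 72 h at 37 °C. Cells were trypsinized and counted in a Coulter counter. The mean of three wells gave percent of control count, and IC50 was calculated by linear regression.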

[7] = organism: Homo sapiens; assay: Cytotoxicity was evaluated against H125 human solid tumor at 500 ug/disk.; assay type: functional
Method in brief: (§2)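 Disk zone assay: analogue dilutions on 6.5 mm paper disks were placed on dishes with a 0.8% agar bottom layer and a 0.44% soft-agar top layer of tumor cells (≤1 × 10^5/plate) in Fishers-CMRL-1066 with 12% horse serum. Plates were incubated 6-10 days and the inhibition zone was measured by microscope; 200 zone units = 6 mm.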

[8] = test system: L1210; assay: Cytotoxicity was evaluated against L1210 leukemia cell line at 500 ug/disk.; assay type: functional, Mus musculus; method in brief: as §2
[9] = test system: MC-38; assay: Cytotoxicity was evaluated against C38 solid tumor of mouse at 500 ug/disk.; assay type: functional; set-up: unit not given beside the values; method in brief: as §2
[10] = test system: PO3; assay: Cytotoxicity was evaluated against PO3 cell line at 1000 ug/disk.
[11] = Cytotoxicity was evaluated against low malignancy line at 500 ug/disk.; assay type: functional; method in brief: as §2
[12] = organism: Homo sapiens; assay: Cytotoxicity was evaluated against C116 human solid tumor at 500 ug/disk.; assay type: functional; method in brief: as §2
[13] = organism: Homo sapiens; assay: Cytotoxicity was evaluated against C116 human solid tumor at 1.5 ug/disk.; assay type: functional; method in brief: as §2
[14] = organism: Homo sapiens; assay: Cytotoxicity was evaluated against PO1 human solid tumor at 1.5 ug/disk.; assay type: functional; method in brief: as §2
[15] = organism: Homo sapiens; assay: Cytotoxicity was evaluated against H125 human solid tumor at 1.5 ug/disk.; assay type: functional; method in brief: as §2
[16] = test system: PO3; assay: Cytotoxicity was evaluated against PO3 cell line at 1.5 ug/disk.; assay type: functional, Mus musculus; method in brief: as §2
[17] = Cytotoxicity was evaluated against CO9 solid tumor of mouse at 1.5 ug/disk.; assay type: functional; method in brief: as §2
[18] = test system: MC-38; assay: Cytotoxicity was evaluated against C38 solid tumor of mouse at 1.5 ug/disk.; assay type: functional; method in brief: as §2
[19] = Cytotoxicity was evaluated against low malignancy line at 1.5 ug/disk.; assay type: functional; method in brief: as §2
[20] = Inhibition of incorporation of labeled precursor into macromolecules of noninfected SC-1 cells with the compound at a concentration 300 uM determined against leucine.; assay type: functional
Method in brief: (§3)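 SC-1 cells seeded in 24-well trays at 1 × 10^4 cells/mL, incubated overnight at 37 °C, then exposed to analogue for 72 h at 37 °C. Labeled thymidine (2.5 µCi), [3H-5,6]uridine or [3H-4,5]leucine was added. After 4 h, cells were washed with cold PBS, lysed in 1% SDS/0.01 M EDTA/0.01 M Tris pH 7.7, and lysates were dried on GF/B filters. Result given as % of untreated incorporation.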

[21] = Inhibition of incorporation of labeled precursor into macromolecules of noninfected SC-1 cells with the compound at a concentration 300 uM determined against thymidine; assay type: functional; method in brief: as §3
[22] = Inhibition of incorporation of labeled precursor into macromolecules of noninfected SC-1 cells with the compound at a concentration 100 uM determined against thymidine; assay type: functional
Method in brief: (§4)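 Noninfected SC-1 cells were incubated with analogue as in the cytotoxicity setup, and [3H]thymidine, [3H]uridine or [3H]leucine was added. After 4 h, wells were washed with ice-cold PBS and cells were lysed in 1% SDS, 0.01 M EDTA, 0.01 M Tris pH 7.7. Lysates were dried on glass-fiber filters, and label is expressed as percent of incorporation in untreated cells.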

[23] = Inhibition of incorporation of labeled precursor into macromolecules of noninfected SC-1 cells with the compound at a concentration 300 uM determined against uridine.; assay type: functional; method in brief: as §3
[24] = Inhibition of incorporation of labeled precursor into macromolecules of noninfected SC-1 cells with the compound at a concentration 100 uM determined against leucine.; assay type: functional; method in brief: as §4
[25] = Inhibition of incorporation of labeled precursor into macromolecules of noninfected SC-1 cells with the compound at a concentration 100 uM determined against uridine.; assay type: functional; method in brief: as §4
[26] = test system: PO3; assay: Cytotoxicity was evaluated against PO3 cell line at 1000 ug/disk.; assay type: functional, Mus musculus; method in brief: as §2
[27] = test system: L1210; assay: Cytotoxicity was evaluated against L1210 leukemia cell line at 1000 ug/disk.; assay type: functional, Mus musculus; method in brief: as §2

Cc1cn(C=C=CCO)c(=O)[nH]c1=O
IC50 [1]: 100 µM

NC1=NC(Cl)c2c(ncn2CC#CCCl)N1 (centres undefined)
IC50 [1]: 39 µM

Nc1nc(O)c2ncn(C/C=C/CO)c2n1
IC50 [1]: 200 µM

Nc1ncnc2c1ncn2[C@H]1CC[C@@H](CO)O1
EC50 [2]: 2.6 µM | SI [3]: 83.8 | SI [4]: 32.2 | EC50 [5]: 1 µM | IC50 [6]: 83.8 µM

Nc1ncnc2c1ncn2CC#CCCl
Cytotoxicity [7]: 900 | Cytotoxicity [8]: 930 | Cytotoxicity [9]: 950 | Cytotoxicity [10]: 520 | IC50 [1]: 90 µM | Cytotoxicity [11]: 950

Nc1ncnc2c1ncn2C=C=CCCl
Cytotoxicity [7]: 300 | Cytotoxicity [8]: 280 | Cytotoxicity [12]: 300 | Cytotoxicity [9]: 400 | Cytotoxicity [10]: 300 | IC50 [1]: 45 µM | Cytotoxicity [11]: 280

Nc1ncnc2c1ncn2[C@@H]1C=C(CO)[C@@H](O)[C@H]1O [NEOPLANOCIN A]
Cytotoxicity [13]: 340 | Cytotoxicity [14]: 0 | Cytotoxicity [15]: 400 | Cytotoxicity [16]: 80 | Cytotoxicity [17]: 40 | Cytotoxicity [18]: 0 | Cytotoxicity [19]: 100

Nc1ccn(C=C=CCO)c(=O)n1
EC50 [2]: 11.5 µM | SI [3]: 60.4 | SI [4]: 42.5 | IC50 [1]: 560 µM | EC50 [5]: 8.1 µM | Precursor inhibition [20]: 75% | IC50 [6]: 489 µM | Precursor inhibition [21]: 67% | Precursor inhibition [22]: 89% | Precursor inhibition [23]: 51% | Precursor inhibition [24]: 91% | Precursor inhibition [25]: 75%

Nc1nc(O)c2ncn(C3C=CCO3)c2n1 (centres undefined)
IC50 [1]: > 350 µM

Nc1nc(O)c2ncn(CC#CCO)c2n1
Cytotoxicity [26]: 210 | IC50 [1]: 210 µM | Cytotoxicity [27]: 220
